Assay results from ChEMBL document CHEMBL1127512 (J Med Chem, 1994).

Assays:
Mu-type opioid receptor = Mu-type opioid receptor (Cavia porcellus, UniProt P97266); experiment: The binding affinity against mu-opioid receptor using [3H]- DAMGO as radioligand
Summary of the method: (§1)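 Competition binding in guinea pig brain membranes against selective tritiated radioligands. Displacement of [3H]U69593 at kappa, [3H]DAMGO at mu, [3H]DPDPE at delta sites.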

[1] = molecular target: Kappa-type opioid receptor (Cavia porcellus, UniProt P41144); experiment: The binding affinity on kappa-opioid receptor using [3H]- U-69,593 as radioligand; summary of the method: as §1
[2] = (§2) Inhibitory concentration was tested on electrically stimulated guinea pig ileal longitudinal muscle using Morphine as mu opioid receptor agonist at 100 nM of the compound; type: functional
Summary of the method: (§3)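 Electrically stimulated guinea pig ileal longitudinal muscle (ethylketazocine, morphine) and mouse vas deferens (DADLE). Antagonist 100 nM preincubated 15 min before standard agonist testing. IC50 ratio = agonist IC50 with antagonist divided by control agonist IC50 in the same preparation. For the kappa line, Ke = [antagonist]/(IC50 ratio − 1).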

[3] = (§4) Inhibitory concentration was tested on electrically stimulated guinea pig ileal longitudinal muscle using ethylketazocine as kappa opioid receptor agonist at 100 nM of the compound; type: functional; summary of the method: as §3
[4] = (§5) Inhibitory concentration was tested on electrically stimulated mouse vas deferens using DADLE as delta opioid receptor agonist at 100 nM of the compound; type: functional; summary of the method: as §3
[5] = tested on: Opioid receptors; delta & kappa; experiment: Selectivity ratio of delta opioid receptor to that of kappa opioid receptor; type: protein assay
[6] = molecular target: T1, Opioid receptors; mu & kappa (Homo sapiens) (UniProt P41145+P35372); experiment: (§6) Selectivity ratio of kappa opioid receptor to that of mu opioid receptor; type: protein assay
[7] = molecular target: Opioid receptors; delta & kappa (Homo sapiens) (UniProt P41145+P41143); experiment: (§7) Selectivity ratio of kappa opioid receptor to that of delta opioid receptor; type: protein assay
[8] = molecular target: T1, Opioid receptors; mu & kappa (Homo sapiens); experiment: Selectivity ratio of mu opioid receptor to that of kappa opioid receptor; type: protein assay
[9] = (§8) Antagonist potency at a concentration of 100 nM; type: functional; summary of the method: as §3
[10] = molecular target: Kappa-type opioid receptor (Cavia porcellus) (UniProt P41144); experiment: as §7
[11] = molecular target: Kappa-type opioid receptor (Cavia porcellus) (UniProt P41144); experiment: as §6
[12] = molecular target: Delta-type opioid receptor (Mus musculus) (UniProt P32300); experiment: as §5; type: functional; summary of the method: as §3
[13] = molecular target: Mu-type opioid receptor (Cavia porcellus) (UniProt P97266); experiment: as §2; type: functional; summary of the method: as §3
[14] = molecular target: Kappa-type opioid receptor (Cavia porcellus) (UniProt P41144); experiment: as §4; type: functional; summary of the method: as §3
[15] = molecular target: Kappa-type opioid receptor (Cavia porcellus) (UniProt P41144); experiment: as §8; type: functional; summary of the method: as §3

Chain of Mu-type opioid receptor (Cavia porcellus) (P97266 whole entry): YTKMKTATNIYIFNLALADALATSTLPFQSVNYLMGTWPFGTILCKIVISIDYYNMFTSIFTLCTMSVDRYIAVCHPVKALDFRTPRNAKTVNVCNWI
Chain of Mu-type opioid receptor (P97266 whole entry): as above
Chain of Delta-type opioid receptor (Mus musculus) (P32300 whole entry): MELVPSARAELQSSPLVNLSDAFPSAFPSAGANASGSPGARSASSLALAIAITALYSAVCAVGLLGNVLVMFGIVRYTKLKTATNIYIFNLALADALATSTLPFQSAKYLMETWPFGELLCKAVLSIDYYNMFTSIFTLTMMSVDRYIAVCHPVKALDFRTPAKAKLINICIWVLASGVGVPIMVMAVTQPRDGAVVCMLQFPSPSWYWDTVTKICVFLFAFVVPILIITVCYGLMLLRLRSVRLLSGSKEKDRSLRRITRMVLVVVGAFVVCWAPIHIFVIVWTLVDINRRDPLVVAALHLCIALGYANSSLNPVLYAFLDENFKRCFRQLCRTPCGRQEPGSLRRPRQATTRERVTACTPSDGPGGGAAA
Chain of Kappa-type opioid receptor (P41144 whole entry): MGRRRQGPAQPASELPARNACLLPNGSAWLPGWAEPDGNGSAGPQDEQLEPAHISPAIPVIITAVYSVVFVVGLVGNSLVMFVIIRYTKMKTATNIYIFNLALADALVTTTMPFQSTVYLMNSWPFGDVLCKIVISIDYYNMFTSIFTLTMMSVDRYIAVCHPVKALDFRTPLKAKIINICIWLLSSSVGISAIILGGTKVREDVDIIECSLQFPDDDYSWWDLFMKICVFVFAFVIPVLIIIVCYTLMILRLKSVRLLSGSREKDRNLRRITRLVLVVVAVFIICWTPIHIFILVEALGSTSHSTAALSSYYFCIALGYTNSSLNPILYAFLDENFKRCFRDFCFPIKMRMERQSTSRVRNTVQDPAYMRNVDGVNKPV
Chain of Kappa-type opioid receptor (Cavia porcellus) (P41144 whole entry): as above
T1 sequence (P35372 whole entry, looked up): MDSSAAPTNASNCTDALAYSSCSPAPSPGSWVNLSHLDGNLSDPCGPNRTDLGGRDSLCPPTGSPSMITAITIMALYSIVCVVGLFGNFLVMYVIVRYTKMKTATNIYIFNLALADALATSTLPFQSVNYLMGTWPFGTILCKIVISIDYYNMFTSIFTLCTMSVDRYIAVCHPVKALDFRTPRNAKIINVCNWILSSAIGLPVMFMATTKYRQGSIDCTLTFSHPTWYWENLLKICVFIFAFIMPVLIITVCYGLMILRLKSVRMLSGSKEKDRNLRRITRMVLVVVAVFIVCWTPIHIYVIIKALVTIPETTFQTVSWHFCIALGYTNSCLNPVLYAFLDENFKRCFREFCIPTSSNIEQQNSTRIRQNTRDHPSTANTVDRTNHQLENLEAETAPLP
T1 sequence (P41145 whole entry, looked up): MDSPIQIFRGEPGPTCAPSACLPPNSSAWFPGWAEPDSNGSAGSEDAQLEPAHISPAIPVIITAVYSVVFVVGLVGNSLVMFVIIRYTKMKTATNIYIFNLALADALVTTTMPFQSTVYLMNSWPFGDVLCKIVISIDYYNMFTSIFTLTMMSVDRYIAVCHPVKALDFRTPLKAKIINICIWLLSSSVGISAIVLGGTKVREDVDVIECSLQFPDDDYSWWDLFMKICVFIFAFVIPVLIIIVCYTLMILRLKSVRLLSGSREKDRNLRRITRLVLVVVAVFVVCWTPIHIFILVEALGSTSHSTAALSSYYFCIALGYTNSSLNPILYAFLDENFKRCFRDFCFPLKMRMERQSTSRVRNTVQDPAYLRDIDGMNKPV
Chain of Opioid receptors; delta & kappa (Homo sapiens) (P41143 whole entry, looked up): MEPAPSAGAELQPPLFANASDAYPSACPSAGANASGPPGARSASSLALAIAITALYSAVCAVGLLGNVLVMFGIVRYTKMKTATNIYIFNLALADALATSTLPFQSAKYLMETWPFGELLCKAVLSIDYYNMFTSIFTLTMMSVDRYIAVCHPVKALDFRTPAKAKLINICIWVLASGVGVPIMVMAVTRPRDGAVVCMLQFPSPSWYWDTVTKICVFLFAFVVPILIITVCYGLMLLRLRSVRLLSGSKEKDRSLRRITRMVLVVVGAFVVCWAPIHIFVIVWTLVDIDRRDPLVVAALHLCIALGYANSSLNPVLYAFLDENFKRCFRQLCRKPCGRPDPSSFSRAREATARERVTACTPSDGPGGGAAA
Chain of Opioid receptors; delta & kappa (Homo sapiens) (P41145 whole entry, looked up): as the sequence (P41145 whole entry, looked up) above

Row | Compound | Ki (Mu-type opioid receptor) | Ki [1] | Ratio [2] | Ratio [3] | Ratio [4] | Ratio [5] | Ratio [6] | Ratio [7] | Ratio [8] | Ke [9] | Ratio [10] | Ratio [11] | Ratio [12] | Ratio [13] | Ratio [14] | Ke [15]
1 | NCCN1CC[C@]23c4c5ccc(O)c4O[C@H]2c2[nH]c4c(c2C[C@@]3(O)[C@H]1C5)C[C@@]1(O)[C@H]2Cc3ccc(O)c5c3[C@@]1(CCN2CC1CC1)[C@H]4O5 | 46 nM | 3.4 nM | 1.6 | 20 | 1.9 | 41 | 12.5 | 10 | 14 | 5.1 nM | – | – | – | – | – | –
2 | Oc1ccc2c3c1O[C@H]1c4[nH]c5c(c4C[C@@]4(O)[C@@H](C2)N(CC2CC2)CC[C@]314)C[C@@]1(O)[C@H]2Cc3ccc(O)c4c3[C@@]1(CCN2CC1CC1)[C@H]5O4 | – | – | – | – | – | – | – | – | – | 0.55 nM | – | – | – | – | – | –
3 | NCC(=O)NCC(=O)N1CC[C@]23c4c5ccc(O)c4O[C@H]2c2[nH]c4c(c2C[C@@]3(O)[C@H]1C5)C[C@@]1(O)[C@H]2Cc3ccc(O)c5c3[C@@]1(CCN2CC1CC1)[C@H]4O5 | 66 nM | 21 nM | 2 | 9.6 | 0.67 | > 15 | 4.8 | – | 3 | 11.7 nM | – | – | – | – | – | –
4 | CCN1CC[C@]23c4c5ccc(O)c4O[C@H]2c2[nH]c4c(c2C[C@@]3(O)[C@H]1C5)C[C@@]1(O)[C@H]2Cc3ccc(O)c5c3[C@@]1(CCN2CC1CC1)[C@H]4O5 | – | – | – | – | – | – | – | – | – | – | 3.5 | 14 | 6.3 | 1.6 | 22 | 4.7 nM
5 | N=C(N)NCCN1CC[C@]23c4c5ccc(O)c4O[C@H]2c2[nH]c4c(c2C[C@@]3(O)[C@H]1C5)C[C@@]1(O)[C@H]2Cc3ccc(O)c5c3C1(CCN2CC1CC1)[C@H]4O5 | 50 nM | 0.59 nM | 1.7 | 27 | 1 | 63 | 15 | 27 | 85 | 3.8 nM | – | – | – | – | – | –
6 | NCC(=O)N1CC[C@]23c4c5ccc(O)c4O[C@H]2c2[nH]c4c(c2C[C@@]3(O)[C@H]1C5)C[C@@]1(O)[C@H]2Cc3ccc(O)c5c3[C@@]1(CCN2CC1CC1)[C@H]4O5 | – | – | – | – | – | – | – | – | – | – | 5.4 | 8.4 | 2.2 | 1.4 | 11.8 | 9.3 nM
7 | CCCCCN1CC[C@]23c4c5ccc(O)c4O[C@H]2c2[nH]c4c(c2C[C@@]3(O)[C@H]1C5)C[C@@]1(O)[C@H]2Cc3ccc(O)c5c3[C@@]1(CCN2CC1CC1)[C@H]4O5 | – | – | – | – | – | – | – | – | – | – | 8.7 | 8.7 | 3.1 | 3.1 | 27 | 3.8 nM
8 | Oc1ccc2c3c1O[C@H]1c4[nH]c5c(c4C[C@@]4(O)[C@@H](C2)N(CCc2ccccc2)CC[C@]314)C[C@@]1(O)[C@H]2Cc3ccc(O)c4c3[C@@]1(CCN2CC1CC1)[C@H]5O4 | – | – | – | – | – | – | – | – | – | – | 181 | 24 | 2.4 | 1.8 | 44 | 2.4 nM
9 | CCCCN1CC[C@]23c4c5ccc(O)c4O[C@H]2c2[nH]c4c(c2C[C@@]3(O)[C@H]1C5)C[C@@]1(O)[C@H]2Cc3ccc(O)c5c3[C@@]1(CCN2CC1CC1)[C@H]4O5 | 73 nM | 0.04 nM | 1.8 | 61 | 1.9 | – | – | – | 1820 | 1.7 nM | – | – | – | – | – | –
10 | CC(=O)N1CC[C@]23c4c5ccc(O)c4O[C@H]2c2[nH]c4c(c2C[C@@]3(O)[C@H]1C5)C[C@@]1(O)[C@H]2Cc3ccc(O)c5c3[C@@]1(CCN2CC1CC1)[C@H]4O5 | – | – | – | – | – | – | – | – | – | – | 1.5 | 2.4 | 2.8 | 1.8 | 4.3 | 30.3 nM
11 | Oc1ccc2c3c1O[C@H]1c4[nH]c5c(c4C[C@@]4(O)[C@@H](C2)NCC[C@]314)C[C@@]1(O)[C@H]2Cc3ccc(O)c4c3[C@@]1(CCN2CC1CC1)[C@H]5O4 | – | – | – | – | – | – | – | – | – | – | 4.8 | 22 | 8.5 | 1.9 | 41 | 2.5 nM
12 | O=C(NCCN1CC[C@]23c4c5ccc(O)c4O[C@H]2c2[nH]c4c(c2C[C@@]3(O)C1=C5)C[C@@]1(O)[C@H]2Cc3ccc(O)c5c3[C@@]1(CCN2CC1CC1)[C@H]4O5)OCc1ccccc1 | – | – | 4.5 | 26 | – | 325 | 5.7 | 5.7 | 194 | 4 nM | – | – | – | – | – | –
